Reference: ChEMBL document CHEMBL4689842, “EUbOPEN Chemogenomics Library wave 1” (2021)

What was measured:
Assay type in all cases: toxicity, cell-based
Fibroblast = experiment: Multiplex assay against human fibroblast
Procedure, shortened: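 Live cells were stained at seeding with Hoechst33342, BioTracker Green Microtubule Cytoskeleton Dye, MitoTracker Red and Annexin V Alexa Fluor 680, then imaged on a CQ1 microscope at 37°C and 5% CO2 after compound addition. CellPathfinder machine-learning gating split cells into Hoechst high-intensity objects or normal cells. Normal cells were split into healthy, pyknosed or fragmented nuclei, and pyknosed cells into mitotic or apoptotic. Tubulin, mitochondrial-mass and membrane-permeability phenotypes are per cents of healthy-nucleus cells.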

HEK-293T = experiment: Incucyte cell viability with HEK293T; conditions: human, 10 µM, compound concentration 10 uM; further: filed as whole numbers so only -1 and 0 and 1 occur
U2OS = experiment: Incucyte cell viability with U2OS; conditions: human, 10 µM, compound concentration 10 uM; further: filed as whole numbers so only -1 and 0 and 1 occur
[1] = 24 h, 10 µM, compound concentration 10 uM, replicate 1
[2] = 24 h, 10 µM, compound concentration 10 uM, replicate 2
[3] = 48 h, 1 µM, compound concentration 1 uM, replicate 1
[4] = 48 h, 1 µM, compound concentration 1 uM, replicate 2
[5] = 48 h, 10 µM, compound concentration 10 uM, replicate 1
[6] = 48 h, 10 µM, compound concentration 10 uM, replicate 2
[7] = 0 h, replicate number 1, timepoint 0 hours
[8] = 0 h, replicate number 2, timepoint 0 hours
[9] = 6 h, replicate number 1, timepoint 6 hours
[10] = 12 h, replicate number 1, timepoint 12 hours
[11] = 18 h, replicate number 1, timepoint 18 hours
[12] = 24 h, replicate number 1, timepoint 24 hours

SMILES: C=CC(=O)Nc1cc(-n2c(=O)ccc3cnc4ccc(-c5ccc(NS(C)(=O)=O)cc5)cc4c32)ccc1C
- Population Normal (%) (Fibroblast; [1]): 90%
- Population Pyknosed Nuclei (%) (Fibroblast; [1]): 23%
- Population Tubulin-Different-Phenotype (%) (Fibroblast; [1]): 50%
- Total Cell Count (Fibroblast; [1]): 141
- Population Apoptotic (%) (Fibroblast; [2]): 84%
- Population Fragmented Nuclei (%) (Fibroblast; [2]): 21%
- Population Healthy Nuclei (%) (Fibroblast; [2]): 32%
- Population Hoechst High Intensity Objects (%) (Fibroblast; [2]): 5%
- Population Membrane Permeable-Phenotype (%) (Fibroblast; [2]): 22%
- Population Mitochondria Different-Phenotype (%) (Fibroblast; [2]): 50%
- Population Mitotic Cells (%) (Fibroblast; [2]): 15%
- Population Normal (%) (Fibroblast; [2]): 94%
- Population Pyknosed Nuclei (%) (Fibroblast; [2]): 46%
- Population Tubulin-Different-Phenotype (%) (Fibroblast; [2]): 33%
- Total Cell Count (Fibroblast; [2]): 59
- Population Apoptotic (%) (Fibroblast; [3]): 61%
- Population Fragmented Nuclei (%) (Fibroblast; [3]): 32%
- Population Healthy Nuclei (%) (Fibroblast; [3]): 43%
- Population Hoechst High Intensity Objects (%) (Fibroblast; [3]): 6%
- Population Membrane Permeable-Phenotype (%) (Fibroblast; [3]): 25%
- Population Mitochondria Different-Phenotype (%) (Fibroblast; [3]): 3%
- Population Mitotic Cells (%) (Fibroblast; [3]): 38%
- Population Normal (%) (Fibroblast; [3]): 93%
- Population Pyknosed Nuclei (%) (Fibroblast; [3]): 24%
- Population Tubulin-Different-Phenotype (%) (Fibroblast; [3]): 34%
- Total Cell Count (Fibroblast; [3]): 79
- Population Apoptotic (%) (Fibroblast; [4]): 0%
- Population Fragmented Nuclei (%) (Fibroblast; [4]): 28%
- Population Healthy Nuclei (%) (Fibroblast; [4]): 65%
- Population Hoechst High Intensity Objects (%) (Fibroblast; [4]): 12%
- Population Membrane Permeable-Phenotype (%) (Fibroblast; [4]): 19%
- Population Mitochondria Different-Phenotype (%) (Fibroblast; [4]): 7%
- Population Mitotic Cells (%) (Fibroblast; [4]): 100%
- Population Normal (%) (Fibroblast; [4]): 87%
- Population Pyknosed Nuclei (%) (Fibroblast; [4]): 6%
- Population Tubulin-Different-Phenotype (%) (Fibroblast; [4]): 21%
- Total Cell Count (Fibroblast; [4]): 72
- Population Apoptotic (%) (Fibroblast; [5]): 78%
- Population Fragmented Nuclei (%) (Fibroblast; [5]): 39%
- Population Healthy Nuclei (%) (Fibroblast; [5]): 43%
- Population Hoechst High Intensity Objects (%) (Fibroblast; [5]): 18%
- Population Membrane Permeable-Phenotype (%) (Fibroblast; [5]): 29%
- Population Mitochondria Different-Phenotype (%) (Fibroblast; [5]): 4%
- Population Mitotic Cells (%) (Fibroblast; [5]): 21%
- Population Normal (%) (Fibroblast; [5]): 81%
- Population Pyknosed Nuclei (%) (Fibroblast; [5]): 17%
- Population Tubulin-Different-Phenotype (%) (Fibroblast; [5]): 56%
- Total Cell Count (Fibroblast; [5]): 135
- Population Apoptotic (%) (Fibroblast; [6]): 100%
- Population Fragmented Nuclei (%) (Fibroblast; [6]): 56%
- Population Healthy Nuclei (%) (Fibroblast; [6]): 42%
- Population Hoechst High Intensity Objects (%) (Fibroblast; [6]): 15%
- Population Membrane Permeable-Phenotype (%) (Fibroblast; [6]): 33%
- Population Mitochondria Different-Phenotype (%) (Fibroblast; [6]): 1%
- Population Mitotic Cells (%) (Fibroblast; [6]): 0%
- Population Normal (%) (Fibroblast; [6]): 85%
- Population Pyknosed Nuclei (%) (Fibroblast; [6]): 0%
- Population Tubulin-Different-Phenotype (%) (Fibroblast; [6]): 50%
- Total Cell Count (Fibroblast; [6]): 140
- Growth Rate (HEK-293T; [7]): 0
- Growth Rate (HEK-293T; [8]): 1
- Growth Rate (HEK-293T; [9]): 0
- Growth Rate (HEK-293T; [10]): 0
- Growth Rate (HEK-293T; [11]): 0
- Growth Rate (HEK-293T; [12]): 0
- Growth Rate (U2OS; [7]): 0
- Growth Rate (U2OS; [8]): 1
- Growth Rate (U2OS; [9]): 1
- Growth Rate (U2OS; [10]): 1
- Growth Rate (U2OS; 12 h, replicate number 2, timepoint 12 hours): 0
- Growth Rate (U2OS; [11]): 0
- Growth Rate (U2OS; [12]): 0
